From ChEMBL document CHEMBL1143784, “Identification and structure-activity relationships of 1-aryl-3-piperidin-4-yl-urea derivatives as CXCR3 receptor antagonists” (Bioorg Med Chem Lett, 2007)
Converted amounts (≈) assume the structure as drawn.

Legend:
[1] = target: T1, C-X-C chemokine receptor type 3 (Homo sapiens, UniProt P49682); test: Antagonist activity at human CXCR3 expressed in CHO cells by [35S]GTP-gamma-S binding assay; assay type: functional, cell-based
T1 sequence (P49682 whole entry): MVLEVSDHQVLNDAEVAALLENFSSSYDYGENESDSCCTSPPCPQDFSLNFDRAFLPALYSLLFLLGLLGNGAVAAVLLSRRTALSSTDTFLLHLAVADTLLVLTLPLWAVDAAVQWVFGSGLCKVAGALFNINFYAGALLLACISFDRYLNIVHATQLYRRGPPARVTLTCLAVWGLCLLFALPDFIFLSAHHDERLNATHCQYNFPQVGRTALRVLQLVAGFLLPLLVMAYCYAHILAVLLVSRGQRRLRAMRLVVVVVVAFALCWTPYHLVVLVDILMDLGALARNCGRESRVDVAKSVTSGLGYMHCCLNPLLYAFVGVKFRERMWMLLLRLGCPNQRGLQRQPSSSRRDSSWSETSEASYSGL

[2] = target: T2, C-X-C chemokine receptor type 3 (Homo sapiens) (UniProt P49682); test: Antagonist activity at human CXCR3 expressed in CHO cells by [35S]GTP-gamma-S binding assay at 10 uM; assay type: functional, cell-based
T2 sequence (whole entry): T1 sequence (P49682 whole entry)

[3] = Clearance in mouse liver microsomes at 0.5 uM; assay type: ADME, Microsome
In short: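 Clearance determined in mouse liver microsomes with compound at 0.5 µM.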

[4] = Aqueous solubility at pH 6.5; assay type: physicochemical
[5] = Clearance in mouse at 1 mg/kg, iv; assay type: ADME, organism-based; design: dose 1 mg/kg, route intravenous; settings: in vivo
In short: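 Mice given 1 mg/kg intravenously; clearance determined.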

[6] = Distribution coefficient, log D of the compound; assay type: physicochemical; settings: octanol/water
Cytochrome P450 2D6 = Cytochrome P450 2D6 (Homo sapiens, UniProt P10635); test: Inhibition at human CYP2D6; assay type: ADME
[7] = target: T3, C-X-C chemokine receptor type 3 (Mus musculus, UniProt O88410); test: Antagonist activity at mouse CXCR3 by [35S]GTP-gamma-S binding assay; assay type: functional
T3 sequence (O88410 whole entry): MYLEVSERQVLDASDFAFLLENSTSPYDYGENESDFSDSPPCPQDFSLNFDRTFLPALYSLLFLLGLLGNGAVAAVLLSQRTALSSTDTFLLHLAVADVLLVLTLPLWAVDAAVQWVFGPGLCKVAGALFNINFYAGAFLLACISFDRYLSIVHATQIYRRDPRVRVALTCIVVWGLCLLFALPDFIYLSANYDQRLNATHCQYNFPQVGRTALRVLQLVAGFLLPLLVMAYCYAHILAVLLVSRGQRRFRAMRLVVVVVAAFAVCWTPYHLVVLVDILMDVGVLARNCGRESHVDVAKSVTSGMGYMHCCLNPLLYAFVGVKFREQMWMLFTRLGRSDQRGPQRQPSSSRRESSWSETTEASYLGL

Cytochrome P450 2D6, sequence (P10635 whole entry): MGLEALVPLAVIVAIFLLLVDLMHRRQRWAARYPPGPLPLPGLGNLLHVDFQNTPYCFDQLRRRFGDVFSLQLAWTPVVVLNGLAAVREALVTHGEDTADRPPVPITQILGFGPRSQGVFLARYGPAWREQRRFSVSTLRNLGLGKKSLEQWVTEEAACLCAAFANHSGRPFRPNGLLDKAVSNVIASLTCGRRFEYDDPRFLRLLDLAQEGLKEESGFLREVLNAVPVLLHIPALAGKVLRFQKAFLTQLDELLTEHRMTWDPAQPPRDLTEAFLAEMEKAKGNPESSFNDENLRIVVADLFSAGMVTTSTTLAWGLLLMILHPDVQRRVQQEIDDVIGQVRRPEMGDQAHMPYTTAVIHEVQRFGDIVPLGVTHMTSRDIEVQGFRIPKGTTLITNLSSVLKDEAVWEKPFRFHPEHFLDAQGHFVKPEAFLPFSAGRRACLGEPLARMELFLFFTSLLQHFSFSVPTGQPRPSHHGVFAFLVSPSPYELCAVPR

Structure (SMILES) | Ki [1] | also measured
O=C(Nc1ccc2ccccc2c1)NC1CCN(CCCc2ccccc2)CC1 | 2200 nM | –
CC1(C)[C@H]2CC=C(CN3CCC(NC(=O)Nc4ccc(F)c(C(F)(F)F)c4)CC3)[C@@H]1C2 | 81 nM | –
COC(=O)c1cccc(NC(=O)NC2CCN(C/C3=C/CCCCCC3)CC2)c1 | 660 nM | –
O=C(Nc1cc(Cl)nc(Cl)c1)NC1CCN(C/C2=C/CCCCCC2)CC1 | 3400 nM | –
CC1(C)[C@H]2CC=C(CN3CCC(NC(=O)Nc4ccc(-c5ccc(C(F)(F)F)cc5)s4)CC3)[C@@H]1C2 | 39 nM | –
CC1(C)[C@H]2CC=C(CN3CCC(NC(=O)Nc4cccc(OC(F)(F)F)c4)CC3)[C@@H]1C2 | 31 nM | –
COc1cccc(NC(=O)NC2CCN(CC3=CC[C@H]4C[C@@H]3C4(C)C)CC2)c1 | 429 nM | –
O=C(Nc1cccc(OC(F)(F)F)c1)NC1CCN(C/C2=C/CCCCCC2)CC1 | 104 nM | –
N#Cc1ccc(NC(=O)NC2CCN(C/C3=C/CCCCCC3)CC2)cc1 | – | Intrinsic activity [2]: < 50%
CC1(C)[C@H]2CC=C(CN3CCC(NC(=O)Nc4cncc(-c5ccsc5)c4)CC3)[C@@H]1C2 | 107 nM | –
O=C(Nc1ccc(-c2ccccc2)s1)NC1CCN(C/C2=C/CCCCCC2)CC1 | 108 nM | –
CC1(C)[C@H]2CC=C(CN3CCC(NC(=O)Nc4cccc(CN5CCOCC5)c4)CC3)[C@@H]1C2 | – | Intrinsic activity [2]: < 50%
N#Cc1cccc(NC(=O)NC2CCN(C/C3=C/CCCCCC3)CC2)c1 | – | Intrinsic activity [2]: < 50%
O=C(Nc1ccc(Oc2ccccc2)cc1)NC1CCN(C/C2=C/CCCCCC2)CC1 | 306 nM | –
CC1(C)[C@H]2CC=C(CN3CCC(NC(=O)Nc4cncc(Br)c4)CC3)[C@@H]1C2 | 171 nM | –
CC1(C)[C@H]2CC=C(CN3CCC(NC(=O)Nc4cncc(-c5cccs5)c4)CC3)[C@@H]1C2 | 70 nM | microsomal CLint at 0.5 µM [3]: 324 µL/min/mg; solubility [4]: 4 µg/mL (≈ 9.16 µM); clearance [5]: 112 mL/min/kg; logD [6]: 3.47
CC1(C)[C@H]2CC=C(CN3CCC(NC(=O)Nc4cccc(OC5CCOC5)c4)CC3)[C@@H]1C2 (stereo not given in full) | 141 nM | microsomal CLint at 0.5 µM [3]: 287 µL/min/mg; solubility [4]: 927 µg/mL (≈ 2110 µM); clearance [5]: 222 mL/min/kg; logD [6]: 3.87
CC1(C)[C@H]2CC=C(CN3CCC(NC(=O)Nc4cc(C(F)(F)F)cc(C(F)(F)F)c4)CC3)[C@@H]1C2 | 73 nM | –
CC1(C)[C@H]2CC=C(CN3CCC(NC(=O)Nc4ccc(-c5ccccc5Cl)s4)CC3)[C@@H]1C2 | 46 nM | –
CC1(C)[C@H]2CC=C(CN3CCC(NC(=O)Nc4ccc(-c5ccccc5)s4)CC3)[C@@H]1C2 | 191 nM | –
CC1(C)[C@H]2CC=C(CN3CCC(NC(=O)Nc4cc(F)cc(C(F)(F)F)c4)CC3)[C@@H]1C2 | 16 nM | –
CC1(C)[C@H]2CC=C(CN3CCC(NC(=O)Nc4cccc(CO)c4)CC3)[C@@H]1C2 | – | Intrinsic activity [2]: < 50%
CC1(C)[C@H]2CC=C(CN3CCC(NC(=O)Nc4cc(F)cc(F)c4)CC3)[C@@H]1C2 | 171 nM | –

Structure (SMILES) | Ki [1] | also measured
CC1(C)[C@H]2CC=C(CN3CCC(NC(=O)Nc4ccccc4)CC3)[C@@H]1C2 | 2000 nM | –
COc1cccc(-c2ccc(NC(=O)NC3CCN(CC4=CC[C@H]5C[C@@H]4C5(C)C)CC3)s2)c1 | 29 nM | –
O=C(Nc1cc(F)cc(C(F)(F)F)c1)NC1CCN(C/C2=C/CCCCCC2)CC1 | 47 nM | –
O=C(Nc1cccc2ccccc12)NC1CCN(C/C2=C/CCCCCC2)CC1 | – | Intrinsic activity [2]: < 50%
O=C(Nc1cc(C(F)(F)F)cc(C(F)(F)F)c1)NC1CCN(C/C2=C/CCCCCC2)CC1 | 36 nM | –
O=C(Nc1ccsc1)NC1CCN(C/C2=C/CCCCCC2)CC1 | – | Intrinsic activity [2]: < 50%
O=C(Nc1ccc2ccccc2c1)NC1CCN(C/C2=C/CCCCCC2)CC1 | 110 nM | Ki (Cytochrome P450 2D6): 600 nM; solubility [4]: 1 µg/mL (≈ 2.55 µM); Ki [7]: 400 nM; logD [6]: 4.95
O=C(Nc1ccc2ccccc2c1)NC1CCN(CCc2ccccc2)CC1 | 1300 nM | –
CC(=O)c1cccc(NC(=O)NC2CCN(C/C3=C/CCCCCC3)CC2)c1 | 637 nM | –
CC(C)(C)c1ccc(NC(=O)NC2CCN(C/C3=C/CCCCCC3)CC2)cc1 | 1040 nM | –
CC(=O)c1cccc(NC(=O)NC2CCN(CC3=CC[C@H]4C[C@@H]3C4(C)C)CC2)c1 | 258 nM | –
CC1(C)[C@H]2CC=C(CN3CCC(NC(=O)Nc4cccc(C(=O)O)c4)CC3)[C@@H]1C2 | – | Intrinsic activity [2]: < 50%
CC1(C)[C@H]2CC=C(CN3CCC(NC(=O)Nc4cc(C(F)(F)F)ccc4F)CC3)[C@@H]1C2 | 229 nM | –
COC(=O)c1cccc(NC(=O)NC2CCN(CC3=CC[C@H]4C[C@@H]3C4(C)C)CC2)c1 | 376 nM | –
CC1(C)[C@H]2CC=C(C[N+]3(C)CCC(NC(=O)Nc4cc(F)cc(C(F)(F)F)c4)CC3)[C@@H]1C2.[I-] (stereo not given in full) | 28 nM | microsomal CLint at 0.5 µM [3]: 66 µL/min/mg; solubility [4]: 55 µg/mL; clearance [5]: 34.5 mL/min/kg; logD [6]: 2.35
CC1(C)[C@H]2CC=C(CN3CCC(NC(=O)Nc4cccc(OC5CCOCC5)c4)CC3)[C@@H]1C2 | 191 nM | –
O=C(Nc1cc(Cl)cc(Cl)c1)NC1CCN(C/C2=C/CCCCCC2)CC1 | 41 nM | –
O=C(Nc1cccc(Cl)c1)NC1CCN(C/C2=C/CCCCCC2)CC1 | 201 nM | –
O=C(Nc1cccc(C(F)(F)F)c1)NC1CCN(C/C2=C/CCCCCC2)CC1 | 88 nM | –
CC1(C)[C@H]2CC=C(CN3CCC(NC(=O)Nc4ccc(OC(F)(F)F)cc4)CC3)[C@@H]1C2 | 175 nM | –
CC1(C)[C@H]2CC=C(CN3CCC(NC(=O)Nc4cc(F)cc(OC5CCOC5)c4)CC3)[C@@H]1C2 (stereo not given in full) | 83 nM | microsomal CLint at 0.5 µM [3]: 97 µL/min/mg; solubility [4]: 874 µg/mL (≈ 1910 µM); logD [6]: 3
CC1(C)C2CC=C(CCN3CCC(NC(=O)Nc4ccc5ccccc5c4)CC3)C1C2 (stereo not given) | 290 nM | –
O=C(Nc1ccc2ccccc2c1)NC1CCN(CC23C=CC(CC2)C3)CC1 (stereo not given) | – | Intrinsic activity [2]: < 50%
